Source: PubChem (Broad Institute)
Hits are enriched below; roughly 1.5% of the tested compounds scored in any of these assays.
Statin myotox sup – suppressors of statin myotoxicity in C2C12 myotubes, primary screen, cell-based, single point, plate reader; 0.78% of 330,000 active; C2C12 myotubes + simvastatin, ATP luminescence, 48 h; scaled: DMSO 0, geranylgeraniol control 100; rescue of ATP level, % at 7.49 µM;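 active means mean ATP rescue above about 67%, or every replicate alone reaching that limit, limit read from the data, passing the limit was not always enough; inconclusive means no clear call, values can overlap the other calls; inactive means mean under the limit and some replicate under it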;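 further: myotubes were challenged with 10 µM simvastatin during compound exposure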
SUMO Mot1 rescue – yeast Mot1-301 growth rescue at high temperature, primary screen, SUMOylation pathway inhibitor project, S. cerevisiae, ATP luminescence, 38.5C. S. cerevisiae Mot1-301 growth rescue; percent above DMSO median, 100 means doubled. growth rescue, % at 18.8 µM. 1% of 320,000 active. AID 2716, 2010;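 active means every valid replicate shows activation above 250% relative to neutral control wells; inactive means the rest, any valid replicate at or below 250%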;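 further: OY570 slx delta 5 strain wells were the positive control but not used for scaling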
Cneo AK release – Cryptococcus neoformans cell lysis inducers, primary screen, AK release luminescence, single concentration; C. neoformans lysis, adenylate kinase release luminescence, 4 h; normalised: neutral wells 0, clomiphene wells 100; lysis activity, % at 15 µM; 0.2% of 360,000 active; AID 651654, 2012;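 active means mean lysis activity across replicates of at least 80%, whatever share of replicates individually reach that level; inactive means mean lysis activity below 80%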
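Material: C. neoformans cells; Schedule: 4 h static compound exposure, 37 °C, read 1 h post-reagent; Measured by: adenylate kinase release luminescence; Read-out: signal increase indicating cell lysis; Controls: Clomiphene as positive lysis control.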
Starred values were filed as active, the others as inactive; u = inconclusive; x = no result given.

SMILES	Statin myotox sup	SUMO Mot1 rescue	Cneo AK release
Cc1cccc(C(=O)Nc2nnc(-c3ccc(C(C)(C)C)cc3)s2)c1	82.9*	0.4	-1.7
CC(C)CC(OC(=O)c1cccs1)C(=O)NCc1ccco1 (centres undefined)	-3.8	x	1.5
O=C(C[C@H]1C=C[C@@H](NS(=O)(=O)c2cccc(F)c2)[C@@H](CO)O1)N1CCCCC1	-3.6	x	6.9
O=C(CS(=O)(=O)c1ccccc1)NC1CCCCC1	12.3	1.4	-0.3
Cc1cc2oc(C(=O)N3CCN(CCc4ccccn4)CC3)c(C)c2cc1C	-6.5	-17.6	1.7
Cc1ccc([C@@H]2CC=C(C(=O)O)[C@H](c3cccc(F)c3)N2S(=O)(=O)c2ccccc2C)cc1	-4.2	279.6*	-1.6
O=C(c1cnn2c(C(F)F)cc(-c3ccccc3)nc12)N1CCc2ccccc21	118.0*	-14.6	3.1
CCC1=Nc2cc(C(=O)NCc3ccco3)ccc2Sc2ccc(Cl)cc21	x	45.2	x
COCCNC(=O)C[C@H]1CC[C@@H]2[C@H](COC[C@@H](O)CN2C(=O)Nc2ccc3c(c2)OCO3)O1	-7.1	x	-0.7
O=C(Nc1ccc(F)c(F)c1)C1CCCN(S(=O)(=O)c2cnc[nH]2)C1 (centres undefined)	97.5*	10.7	-1.5
Cc1ccccc1S(=O)(=O)N1CCCCN2[C@H](CO)[C@@H](c3ccc(-c4ccccc4)cc3)[C@H]2C1	x	x	-1.1
O=C(c1sc2cc([N+](=O)[O-])ccc2c1Cl)N1CCCCC1	1.4	3.2	-0.5
C[C@@H]1CN([C@H](C)CO)C(=O)Cc2cc(NC(=O)Nc3ccccc3)ccc2O[C@@H]1CN(C)S(=O)(=O)c1ccc(Cl)cc1	17.2	x	x
O=C(NC1CC1)C1CCN(C2CCN(Cc3ccccc3C(F)(F)F)CC2)CC1	82.7*	312.6*	-0.7
N#CCCCSc1nnc(CSc2nc3ccccc3s2)n1-c1ccccc1	102.7*	-15.8	-1.6
Cc1ccc(S(=O)(=O)N(CC(=O)N2CCN(c3ccccc3F)CC2)C2CCCCC2)cc1	6.3	798.5	-4.2
Cc1ccc(S(=O)(=O)N(C)C[C@H]2Oc3ncc(-c4ccccc4)cc3C(=O)N([C@@H](C)CO)C[C@H]2C)cc1	2.1	x	-1.7
C[C@H](CO)N1C[C@H](C)[C@H](CN(C)C(=O)c2ccccn2)Oc2cc(C#CC3CC3)ccc2S1(=O)=O	17.0	x	0.6
Cc1c(Cl)cccc1Nc1nc(N)nc(CN2CCCCCC2)n1	90.2*	-5.3	-1.5
CNC(=O)C[C@H]1CC[C@@H]2[C@H](COc3ccc(NC(=O)Cc4cccs4)cc3C(=O)N2C)O1	15.0	x	-1.7
CO[C@H]1CN(C)C(=O)c2ccc(NC(=O)c3ccccc3)cc2OC[C@@H](C)N(C(C)=O)C[C@@H]1C	-4.8	x	-3.6
O=C(Nc1cccc(-c2cccc(Cl)c2)c1)C1CCN(CC2CCOC2)CC1 (centres undefined)	-22.8	194.5	0.5
COc1ccc(NS(=O)(=O)c2ccc(NS(=O)(=O)c3cccs3)cc2)cc1	1.2	4.9	-3.1
CN1C(=O)c2cc(NC(=O)C3CC3)ccc2OC[C@H]2O[C@@H](CC(=O)NCc3cccc(F)c3)CC[C@@H]21	-5.4	x	-6.7
CC(Cc1ccccc1)NC(=O)C1CCCNC1=O (centres undefined)	2.2	-4.7	-1.2
Cc1ccc(S(=O)(=O)N[C@@H]2CC[C@H](CC(=O)NCc3ccccc3F)O[C@@H]2CO)cc1	-3.7	x	0.9
CC(=O)C1=C(C)Nc2ncnn2C1c1cccc(O)c1 (centres undefined)	1.0	335.9*	0.8
CCS(=O)(=O)N1CCCCN2[C@H](CO)[C@@H](c3ccc(-c4ccc(C#N)cc4)cc3)[C@@H]2C1	11.0	x	87.9*
COc1ccc(NC(=O)N(C)C[C@H]2OCCCC[C@H](C)Oc3ccc(N(C)C)cc3C(=O)N([C@H](C)CO)C[C@@H]2C)cc1	27.0	x	0.6
CCC(C)c1cc(S(=O)(=O)N2CCOCC2)ccc1OC (centres undefined)	82.4*	-1.5	9.7
